Values after ≈ are worked out from the molar mass of the structure shown.
Tests used:
Bacteroides fragilis [1] = test: In vitro antimicrobial activity against anaerobic bacteria bacteroides fragilis 111; format: functional
Bacteroides fragilis [2] = test: In vitro antimicrobial activity against anaerobic bacteria bacteroides fragilis 1877; format: functional
Bacteroides fragilis [3] = test: In vitro antimicrobial activity against anaerobic bacteria bacteroides fragilis 1936B,; format: functional
Eikenella corrodens = test: In vitro antimicrobial activity against anaerobic bacteria bacteroides corrodens 1874; format: functional
Phocaeicola vulgatus = test: In vitro antimicrobial activity against anaerobic bacteria bacteroides vulgatus 1211; format: functional
[4] = tested on: Prevotella melaninogenica; test: In vitro antimicrobial activity against anaerobic bacteria bacteroides melaninogenicus 1856,; format: functional
[5] = tested on: Bacteroides thetaiotaomicron; test: In vitro antimicrobial activity against anaerobic bacteria bacteroides thetaiotaomicron 1438; format: functional
Clostridioides difficile = test: In vitro antimicrobial activity against anaerobic bacteria Clostridium difficile 2994; format: functional
Clostridium perfringens = test: In vitro antimicrobial activity against anaerobic bacteria clostridium perfringens 81,; format: functional
Clostridium septicum = test: In vitro antimicrobial activity against anaerobic bacteria clostridium septicum 1128; format: functional
Chlamydia trachomatis = test: In vitro antimicrobial activity against chlamydia trachomatis.; format: functional
Fusobacterium = test: In vitro antimicrobial activity against anaerobic bacteria fusobacterium symbiosum 1470; format: functional
Haemophilus influenzae [6] = test: In vitro antimicrobial activity against aerobic bacteria Haemophilus influenzae 76; format: functional
Haemophilus influenzae [7] = test: In vitro antimicrobial activity against aerobic bacteria Haemophilus influenzae MX366,; format: functional
Haemophilus influenzae [8] = test: In vitro antimicrobial activity against Haemophilus influenzae.; format: functional
[9] = tested on: Haemophilus parainfluenzae; test: In vitro antimicrobial activity against aerobic bacteria Haemophilus parainfluenzae 9796; format: functional
Mus musculus [10] = test: Peripheral plasma levels in mice after oral administration of 50 mg/kg dose for 2 hr; format: functional, organism-based; parameters: dose 50 mg/kg
Procedure, shortened: (§1)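 Mice were given the compound orally and sampled for peripheral plasma at each time point. Plasma was assayed microbiologically against Micrococcus luteus seeded in Antibiotic Medium 1. Inhibition zone sizes were read, and concentrations were calculated from each compound's own standard curve. Each value is the mean of five mice per time point.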

Mus musculus [11] = test: Peripheral plasma levels in mice after oral administration of 50 mg/kg dose for 4 hr; format: functional, organism-based; parameters: dose 50 mg/kg; procedure, shortened: as §1
Mus musculus [12] = test: Peripheral plasma levels in mice after oral administration of 100 mg/kg dose for 4 hr; format: functional, organism-based; parameters: dose 100 mg/kg; procedure, shortened: as §1
Mus musculus [13] = test: Peripheral plasma levels in mice after oral administration of 50 mg/kg dose for 0.25 hr; format: functional, organism-based; parameters: dose 50 mg/kg; procedure, shortened: as §1
Mus musculus [14] = test: Peripheral plasma levels in mice after oral administration of 100 mg/kg dose for 0.25 hr; format: functional, organism-based; parameters: dose 100 mg/kg; procedure, shortened: as §1
Mus musculus [15] = test: Peripheral plasma levels in mice after oral administration of 100 mg/kg dose for 0.5 hr; format: functional, organism-based; parameters: dose 100 mg/kg; procedure, shortened: as §1
Mus musculus [16] = test: Peripheral plasma levels in mice after oral administration of 100 mg/kg dose for 1 hr; format: functional, organism-based; parameters: dose 100 mg/kg; procedure, shortened: as §1
Mus musculus [17] = test: Peripheral plasma levels in mice after oral administration of 100 mg/kg dose for 2 hr; format: functional, organism-based; parameters: dose 100 mg/kg; procedure, shortened: as §1
Mus musculus [18] = test: Peripheral plasma levels in mice after oral administration of 50 mg/kg dose for 1 hr; format: functional, organism-based; parameters: dose 50 mg/kg; procedure, shortened: as §1
[19] = In vitro antimicrobial activity against anaerobic bacteria peptostreptococcus intermedius 1264; format: functional
[20] = tested on: Peptoniphilus asaccharolyticus; test: In vitro antimicrobial activity against anaerobic bacteria peptococcus asaccharolyticus 1302; format: functional
Anaerococcus prevotii = test: In vitro antimicrobial activity against anaerobic bacteria peptococcus prevoti 1281; format: functional
Cutibacterium acnes = test: In vitro antimicrobial activity against anaerobic bacteria propionibacterium acnes 79; format: functional
Rattus norvegicus [21] = test: Peripheral plasma levels in rats after oral administration of 100 mg/kg dose for 0.25 hr; format: functional, organism-based; parameters: dose 100 mg/kg
Procedure, shortened: (§2)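 Rats received 100 mg/kg orally and were sampled for peripheral plasma. Concentrations were measured by Micrococcus luteus agar-diffusion microbiological assay in Antibiotic Medium 1, with zone sizes converted using the standard curve for the appropriate compound. Each value is the average of three rats per time point.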

Rattus norvegicus [22] = test: Peripheral plasma levels in rats after oral administration of 100 mg/kg dose for 0.5 hr; format: functional, organism-based; parameters: dose 100 mg/kg; procedure, shortened: as §2
Rattus norvegicus [23] = test: Peripheral plasma levels in rats after oral administration of 100 mg/kg dose for 1 hr; format: functional, organism-based; parameters: dose 100 mg/kg; procedure, shortened: as §2
Rattus norvegicus [24] = test: Peripheral plasma levels in rats after oral administration of 100 mg/kg dose for 2 hr; format: functional, organism-based; parameters: dose 100 mg/kg; procedure, shortened: as §2
Rattus norvegicus [25] = test: Peripheral plasma levels in rats after oral administration of 100 mg/kg dose for 4 hr; format: functional, organism-based; parameters: dose 100 mg/kg; procedure, shortened: as §2
Streptococcus [26] = test: In vitro antimicrobial activity against aerobic bacteria Streptococcus B 14; format: functional
Streptococcus [27] = test: In vitro antimicrobial activity against aerobic bacteria Streptococcus D 8043; format: functional
Streptococcus [28] = test: In vitro antimicrobial activity against aerobic bacteria Streptococcus D 9960; format: functional
[29] = tested on: Staphylococcus epidermidis; test: In vitro antimicrobial activity against aerobic bacteria Streptococcus epi 270; format: functional
Streptococcus pneumoniae [30] = test: In vivo effective dose against experimental infections in mice Strep. pneumoniae park when administered sc; format: functional
Staphylococcus aureus [31] = test: In vitro antimicrobial activity against Staphylococcus aureus X1; format: functional
Staphylococcus aureus [32] = test: In vitro antimicrobial activity against aerobic bacteria Staphylococcus aureus 513E; format: functional
Staphylococcus aureus [33] = test: In vitro antimicrobial activity against aerobic bacteria Staphylococcus aureus V140,; format: functional
Staphylococcus aureus [34] = test: In vitro antimicrobial activity against aerobic bacteria Staphylococcus aureus V41; format: functional
Staphylococcus aureus [35] = test: In vitro antimicrobial activity against aerobic bacteria Staphylococcus aureus X400; format: functional
Streptococcus pneumoniae [36] = test: In vitro antimicrobial activity against aerobic bacteria Streptococcus pneumoniae B1-438; format: functional, streptococcus pneum
Streptococcus pneumoniae [37] = test: In vivo effective dose against experimental infections in mice Strep. pneumoniae park when administered orally; format: functional; conditions: po
Streptococcus pyogenes [38] = test: In vivo effective dose against experimental infections in rodent caused by Streptococcus pyogenes C203 when administered sc; format: functional
Streptococcus pneumoniae [39] = test: In vitro antimicrobial activity against Streptococcus pneumoniae; format: functional
[40] = tested on: Staphylococcus epidermidis; test: In vitro antimicrobial activity against Staphylococcus epidermidis EPI1; format: functional
[41] = tested on: Staphylococcus epidermidis; test: In vitro antimicrobial activity against aerobic bacteria Streptococcus epi 222; format: functional
Staphylococcus aureus [42] = test: In vivo effective dose against experimental infections in mice Staphylococcus aureus X1 when administered orally; format: functional; conditions: po
Staphylococcus aureus [43] = test: In vivo effective dose against experimental infections in mice Staphylococcus aureus X1 when administered sc; format: functional
Enterococcus faecium = test: In vitro antimicrobial activity against Streptococcus faecium X66; format: functional, streptococcus fae-cium
Streptococcus pyogenes [44] = test: In vitro antimicrobial activity against Streptococcus pyogenes C203; format: functional
Streptococcus [45] = test: In vitro antimicrobial activity against aerobic bacteria Streptococcus B 5; format: functional
Staphylococcus aureus [46] = test: In vitro antimicrobial activity against aerobic bacteria Staphylococcus aureus V135; format: functional
Haemophilus influenzae [47] = test: In vitro antimicrobial activity against aerobic bacteria Haemophilus influenzae 465; format: functional
[48] = tested on: Prevotella melaninogenica; test: In vitro antimicrobial activity against anaerobic bacteria bacteroides melaninogenicus 2736; format: functional
[49] = tested on: Fusobacterium necrophorum; test: In vitro antimicrobial activity against anaerobic bacteria usobacterium necrophorum 6054A; format: functional
Mus musculus [50] = test: Peripheral plasma levels in mice after oral administration of 50 mg/kg dose for 0.5 hr; format: functional, organism-based; parameters: dose 50 mg/kg; procedure, shortened: as §1
Collinsella aerofaciens = test: In vitro antimicrobial activity against anaerobic bacteria eubacterium aerofaciens 1235; format: functional
Streptococcus [51] = test: In vitro antimicrobial activity against aerobic bacteria Streptococcus D 2041; format: functional
[52] = tested on: Peptostreptococcus anaerobius; test: In vitro antimicrobial activity against anaerobic bacteria eubacterium peptostreptococcus anaerobius 1428,; format: functional
Streptococcus pyogenes [53] = test: In vivo effective dose against experimental infections in rodent caused by Streptococcus pyogenes C203 when administered orally; format: functional; conditions: po

CC[C@H]1OC(=O)C[C@@H](O)[C@H](C)[C@@H](O[C@@H]2O[C@H](C)[C@@H](O)[C@H](N(C)C)[C@H]2O)[C@@H](CCCl)C[C@@H](C)C(=O)/C=C/C(C)=C/[C@@H]1CO[C@@H]1O[C@H](C)[C@@H](O)[C@@H](OC)[C@H]1OC
MIC (Bacteroides fragilis [1]): 2 µg/mL (≈ 2.52 µM) | MIC (Bacteroides fragilis [2]): 2 µg/mL (≈ 2.52 µM) | MIC (Bacteroides fragilis [3]): 2 µg/mL (≈ 2.52 µM) | MIC (Eikenella corrodens): 2 µg/mL (≈ 2.52 µM) | MIC (Phocaeicola vulgatus): 1 µg/mL (≈ 1.26 µM) | MIC [4]: 1 µg/mL (≈ 1.26 µM) | MIC [5]: 2 µg/mL (≈ 2.52 µM) | MIC (Clostridioides difficile): < 0.5 µg/mL | MIC (Clostridium perfringens): < 0.5 µg/mL | MIC (Clostridium septicum): < 0.5 µg/mL | MIC (Chlamydia trachomatis): 0.25 µg/mL (≈ 0.315 µM) | MIC (Fusobacterium): 2 µg/mL (≈ 2.52 µM) | MIC (Haemophilus influenzae [6]): 16 µg/mL (≈ 20.2 µM) | MIC (Haemophilus influenzae [7]): 16 µg/mL (≈ 20.2 µM) | MIC (Haemophilus influenzae [8]): 16 µg/mL (≈ 20.2 µM) | MIC [9]: 32 µg/mL (≈ 40.4 µM) | Concentration (Mus musculus [10]): 0.4 µg/mL | Concentration (Mus musculus [11]): < 0.1 µg/mL | Concentration (Mus musculus [12]): 0.3 µg/mL | Concentration (Mus musculus [13]): 0.3 µg/mL | Concentration (Mus musculus [14]): 8.4 µg/mL | Concentration (Mus musculus [15]): 6.4 µg/mL | Concentration (Mus musculus [16]): 2.8 µg/mL | Concentration (Mus musculus [17]): 1.5 µg/mL | Concentration (Mus musculus [18]): 0.3 µg/mL | MIC [19]: 2 µg/mL (≈ 2.52 µM) | MIC [20]: 2 µg/mL (≈ 2.52 µM) | MIC (Anaerococcus prevotii): 1 µg/mL (≈ 1.26 µM) | MIC (Cutibacterium acnes): 16 µg/mL (≈ 20.2 µM) | Concentration (Rattus norvegicus [21]): 5.4 µg/mL | Concentration (Rattus norvegicus [22]): 8.8 µg/mL | Concentration (Rattus norvegicus [23]): 9.4 µg/mL | Concentration (Rattus norvegicus [24]): 12.7 µg/mL | Concentration (Rattus norvegicus [25]): 7.7 µg/mL | MIC (Streptococcus [26]): 64 µg/mL (≈ 80.8 µM) | MIC (Streptococcus [27]): 4 µg/mL (≈ 5.05 µM) | MIC (Streptococcus [28]): 8 µg/mL (≈ 10.1 µM) | MIC [29]: > 128 µg/mL | ED50 (Streptococcus pneumoniae [30]): > 20 mg/kg | MIC (Staphylococcus aureus [31]): 0.25 µg/mL (≈ 0.315 µM) | MIC (Staphylococcus aureus [32]): 0.12 µg/mL (≈ 0.151 µM) | MIC (Staphylococcus aureus [33]): 0.25 µg/mL (≈ 0.315 µM) | MIC (Staphylococcus aureus [34]): 0.12 µg/mL (≈ 0.151 µM) | MIC (Staphylococcus aureus [35]): 0.12 µg/mL (≈ 0.151 µM) | MIC (Streptococcus pneumoniae [36]): > 128 µg/mL | ED50 (Streptococcus pneumoniae [37]): > 50 mg/kg | ED50 (Streptococcus pyogenes [38]): 0.7 mg/kg | MIC (Streptococcus pneumoniae [39]): 1 µg/mL (≈ 1.26 µM) | MIC [40]: 0.12 µg/mL (≈ 0.151 µM) | MIC [41]: 0.6 µg/mL (≈ 0.757 µM) | ED50 (Staphylococcus aureus [42]): 9 mg/kg | ED50 (Staphylococcus aureus [43]): 1.8 mg/kg | MIC (Enterococcus faecium): 8 µg/mL (≈ 10.1 µM) | MIC (Streptococcus pyogenes [44]): 0.25 µg/mL (≈ 0.315 µM) | MIC (Streptococcus [45]): > 128 µg/mL | MIC (Staphylococcus aureus [46]): 0.25 µg/mL (≈ 0.315 µM) | MIC (Haemophilus influenzae [47]): 16 µg/mL (≈ 20.2 µM) | MIC [48]: 2 µg/mL (≈ 2.52 µM) | MIC [49]: 8 µg/mL (≈ 10.1 µM) | Concentration (Mus musculus [50]): 0.4 µg/mL | MIC (Collinsella aerofaciens): 4 µg/mL (≈ 5.05 µM) | MIC (Streptococcus [51]): 16 µg/mL (≈ 20.2 µM) | MIC [52]: < 0.5 µg/mL | ED50 (Streptococcus pyogenes [53]): 5 mg/kg

Source: ChEMBL document CHEMBL1124186, “Synthesis and evaluation of tylosin-related macrolides modified at the aldehyde function: a new series of orally effective antibiotics” (1988)
